pIC50: −log10 of the molar value. In brackets after ≈: the same amount, converted by molar mass. Activity calls are given as the source filed them. No cut-off for these calls is given here.
Legend:
[1] = Cytotoxicity against human KBV cells assessed as reduction in cell viability after 72 hrs by MTT assay; format: functional, cell-based
[2] = Cytotoxicity against human KBV cells assessed as cell viability at 1.5 uM after 72 hrs by MTT assay relative to control; format: functional; settings: read-out: Activity
Procedure, shortened: (§1)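 Cells grown in DMEM with 10% heat-inactivated FCS and penicillin/streptomycin at 37 °C, 5% CO2, and used in log phase. Seeded in 96-well plates and exposed to compounds at 5 μM and 1.5 μM for 72 h. MTT added, formazan dissolved in DMSO, OD read at 570 nm, and survival rate calculated. Average of at least three independent experiments.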

[3] = system: MKN-45; test: Cytotoxicity against human MKN45 cells assessed as reduction in cell viability after 72 hrs by MTT assay; format: functional, cell-based; settings: MKN-45, 72 h
[4] = Toxicity in BALB/c mouse xenografted with human HeLa cells assessed as body weight at 25 mg/kg, ig bid measured every 3 days (reference value: 21.2 +/- 1.5 g); format: organism-based; settings: in vivo, po, 72 h
[5] = system: HeLa; test: Cytotoxicity against human HeLa cells assessed as cell viability at 1.5 uM after 72 hrs by MTT assay relative to control; format: functional; settings: read-out: Activity; procedure, shortened: as §1
[6] = system: MKN-45; test: Cytotoxicity against human MKN45 cells assessed as cell viability at 1.5 uM after 72 hrs by MTT assay relative to control; format: functional; settings: MKN-45, 72 h, read-out: Activity; procedure, shortened: as §1
[7] = Cytotoxicity against human JHH7 cells assessed as reduction in cell viability after 72 hrs by MTT assay; format: functional, cell-based; settings: JHH7, 72 h
[8] = system: HeLa; test: Cytotoxicity against human HeLa cells assessed as reduction in cell viability after 72 hrs by MTT assay; format: functional, cell-based
[9] = system: HeLa; test: Antitumor activity against human HeLa cells xenografted in BALB/c mouse assessed as tumor growth inhibition at 50 mg/kg, ig bid measured every 3 days relative to control; format: functional; settings: po, 72 h, read-out: TGI
[10] = system: HeLa; test: Induction of apoptosis in human HeLa cells assessed as increase in ratio of sub-G0 to G1 phase at 5 uM after 48 to 72 hrs by propidium iodide staining based FACS analysis; format: functional, cell-based
[11] = system: U-87 MG; test: Cytotoxicity against human U87 cells assessed as cell viability at 1.5 uM after 72 hrs by MTT assay relative to control; format: functional, U-87MG ATCC; settings: read-out: Activity; procedure, shortened: as §1
[12] = system: MKN-45; test: Cytotoxicity against human MKN45 cells assessed as cell viability at 5 uM after 72 hrs by MTT assay relative to control; format: functional; settings: MKN-45, 72 h, read-out: Activity; procedure, shortened: as §1
[13] = system: U-87 MG; test: Cytotoxicity against human U87 cells assessed as reduction in cell viability after 72 hrs by MTT assay; format: functional, cell-based, U-87MG ATCC
[14] = system: HeLa; test: Induction of apoptosis in human HeLa cells assessed as increase in early apoptotic cells at 2 uM after 24 hrs by TUNEL staining based fluorescence microscopic analysis; format: functional, cell-based
Procedure, shortened: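 HeLa cells seeded at 2×10^4 cells/well on cover slips and grown 24 h, then treated at 2 μM for 24 h. Fixed, permeabilized, and incubated with TUNEL reaction mixture (labeling enzyme plus labeled dUTP) at 37 °C for 1 h. DAPI counterstain, and TUNEL-positive cells viewed by fluorescence microscopy.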

[15] = system: HeLa; test: Cytotoxicity against human HeLa cells assessed as cell viability at 5 uM after 72 hrs by MTT assay relative to control; format: functional; settings: read-out: Activity; procedure, shortened: as §1
[16] = Cytotoxicity against human KBV cells assessed as cell viability at 5 uM after 72 hrs by MTT assay relative to control; format: functional; settings: read-out: Activity; procedure, shortened: as §1
[17] = system: HeLa; test: Antitumor activity against human HeLa cells xenografted in BALB/c mouse assessed as tumor growth inhibition at 25 mg/kg, ig bid measured every 3 days relative to control; format: functional; settings: po, 72 h, read-out: TGI
[18] = Toxicity in BALB/c mouse xenografted with human HeLa cells assessed as body weight at 50 mg/kg, ig bid measured every 3 days (reference value: 21.2 +/- 1.5 g); format: organism-based; settings: in vivo, po, 72 h
[19] = system: HeLa; test: Inhibition of protein synthesis in human HeLa cells assessed as decrease in puromycin-incorporated neo-synthesized proteins preincubated for 2 hrs followed by puromycin addition and measured after 10 mins by chemiluminescence assay; format: functional, cell-based
Procedure, shortened: (§2)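 HeLa cells at 70-80% confluence treated with compound for 2 h (range 1-10 μM), then pulsed with 10 μg/mL puromycin for 10 min. After ice-cold PBS washes, lysates run on SDS-PAGE and immunoblotted with anti-puromycin antibody (1:100, overnight, 4 °C) and HRP anti-mouse IgG. Read by enhanced chemiluminescence.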

[20] = system: U-87 MG; test: Cytotoxicity against human U87 cells assessed as cell viability at 5 uM after 72 hrs by MTT assay relative to control; format: functional, U-87MG ATCC; settings: read-out: Activity; procedure, shortened: as §1
[21] = Cytotoxicity against HEK293 cells assessed as reduction in cell viability after 72 hrs by MTT assay; format: cell-based; settings: human
[22] = system: Staphylococcus aureus; test: Antibacterial activity against Staphylococcus aureus; format: functional
[23] = system: HeLa; test: Inhibition of protein synthesis in human HeLa cells assessed as decrease in puromycin-incorporated neo-synthesized proteins at 5 uM preincubated for 2 hrs followed by puromycin addition and measured after 10 mins by chemiluminescence assay; format: functional, cell-based; procedure, shortened: as §2

Compound | viability at 1.5 µM [2] | viability at 1.5 µM [5] | viability at 1.5 µM [6] | viability at 1.5 µM [11] | viability at 5 µM [12] | viability at 5 µM [15] | viability at 5 µM [16] | viability at 5 µM [20] | further results
CC(=O)O[C@H]1C[C@@]2(C)[C@@H](C[C@@H](O)[C@H]3[C@@]4(C)CC[C@@H](OC(=O)CCN)[C@@H](C)[C@@H]4CC[C@@]32C)/C1=C(\CCC=C(C)C)C(=O)OCc1ccccc1 | 14% | 32% | 23% | 10% | 5% | 13% | 12% | 9% | pIC50 [1]: 5.90; pIC50 [3]: 5.89; Activity [4]: 20.4 g; pIC50 [7]: 5.50; pIC50 [8]: 5.45; inhibition in vivo at 50 mg/kg [9]: 45.5%; Activity [10]: Active; pIC50 [13]: 5.62; Activity [14]: Active; inhibition in vivo at 25 mg/kg [17]: 35.4%; Activity [18]: 20.5 g; inhibition [19]: Dose-dependent effect
CC(=O)O[C@H]1C[C@@]2(C)[C@@H](C[C@@H](O)[C@H]3[C@@]4(C)CC[C@@H](OC(=O)c5ccccc5C(=O)O)[C@@H](C)[C@@H]4CC[C@@]32C)/C1=C(\CCC=C(C)C)C(=O)OCc1ccccc1 | 78% | 89% | 78% | 81% | 76% | 68% | 81% | 85% | CC50 at 72 h [21]: 20.6 µg/mL (≈ 27.3 µM); MIC [22]: 32 µg/mL (≈ 42.4 µM)
CC(=O)O[C@H]1C[C@@]2(C)[C@@H](C[C@@H](O)[C@H]3[C@@]4(C)CC[C@@H](O)[C@@H](C)[C@@H]4CC[C@@]32C)/C1=C(\CCC=C(C)C)C(=O)O [FUSIDIC ACID] | 71% | 70% | 80% | 92% | 83% | 73% | 67% | 87% | pIC50 [1]: < 4.00; CC50 at 72 h [21]: > 32 µg/mL; pIC50 [3]: < 4.00; MIC [22]: ≤ 0.25 µg/mL; pIC50 [7]: < 4.00; pIC50 [8]: < 4.00; inhibition [23]: inactive; Activity [10]: inactive; pIC50 [13]: < 4.00; Activity [14]: inactive
CC(=O)O[C@H]1C[C@@]2(C)[C@@H](C[C@@H](O)[C@H]3[C@@]4(C)CC[C@@H](OC(=O)CN)[C@@H](C)[C@@H]4CC[C@@]32C)/C1=C(\CCC=C(C)C)C(=O)OCc1ccccc1 | 97% | 100% | 95% | 94% | 93% | 96% | 28% | 41% | CC50 at 72 h [21]: 10.8 µg/mL (≈ 16.3 µM); MIC [22]: > 32 µg/mL
CC(=O)O[C@H]1C[C@@]2(C)[C@@H](C[C@@H](O)[C@H]3[C@@]4(C)CC[C@@H](OC(=O)c5ccccc5C(=O)N5CCN(C)CC5)[C@@H](C)[C@@H]4CC[C@@]32C)/C1=C(\CCC=C(C)C)C(=O)OCc1ccccc1 | 89% | 83% | 104% | 86% | 99% | 73% | 75% | 77% | –
CC(=O)O[C@H]1C[C@@]2(C)[C@@H](C[C@@H](O)[C@H]3[C@@]4(C)CC[C@@H](OC(=O)c5ccccc5C(=O)N5CCOCC5)[C@@H](C)[C@@H]4CC[C@@]32C)/C1=C(\CCC=C(C)C)C(=O)OCc1ccccc1 | 81% | 76% | 104% | 86% | 92% | 60% | 66% | 77% | –
CC(=O)O[C@H]1C[C@@]2(C)[C@@H](C[C@@H](O)[C@H]3[C@@]4(C)CC[C@@H](OC(=O)c5ccccc5C(=O)n5ccnc5)[C@@H](C)[C@@H]4CC[C@@]32C)/C1=C(\CCC=C(C)C)C(=O)OCc1ccccc1 | 81% | 84% | 103% | 85% | 92% | 63% | 69% | 77% | –
CC(=O)O[C@H]1C[C@@]2(C)[C@@H](C[C@@H](O)[C@H]3[C@@]4(C)CC[C@@H](OC(=O)CCC(=O)O)[C@@H](C)[C@@H]4CC[C@@]32C)/C1=C(\CCC=C(C)C)C(=O)OCc1ccccc1 | 72% | 83% | 74% | 86% | 76% | 69% | 66% | 84% | –
CC(=O)O[C@H]1C[C@@]2(C)[C@@H](C[C@@H](O)[C@H]3[C@@]4(C)CC[C@@H](OC(=O)[C@@H](N)CCCCN)[C@@H](C)[C@@H]4CC[C@@]32C)/C1=C(\CCC=C(C)C)C(=O)OCc1ccccc1 | 99% | 101% | 91% | 105% | 8% | 8% | 18% | 9% | –
CC(=O)O[C@H]1C[C@@]2(C)[C@@H](C[C@@H](O)[C@H]3[C@@]4(C)CC[C@@H](OC(=O)C(C)N)[C@@H](C)[C@@H]4CC[C@@]32C)/C1=C(\CCC=C(C)C)C(=O)OCc1ccccc1 (some centres undefined) | 95% | 102% | 96% | 95% | 91% | 23% | 15% | 33% | –
CC(=O)O[C@H]1C[C@@]2(C)[C@@H](C[C@@H](O)[C@H]3[C@@]4(C)CC[C@@H](OC(=O)CCC(=O)N5CCOCC5)[C@@H](C)[C@@H]4CC[C@@]32C)/C1=C(\CCC=C(C)C)C(=O)OCc1ccccc1 | 78% | 76% | 82% | 91% | 78% | 64% | 66% | 93% | –

— ChEMBL document CHEMBL4325897, “Discovery, synthesis of novel fusidic acid derivatives possessed amino-terminal groups at the 3-hydroxyl position with anticancer activity” (Eur J Med Chem, 2019)
